Neddylation inh: inhibitors of cullin neddylation, primary screen, biochemical, TR-FRET, uHTS, NAE and Ubc12; AID 651699, 2012; 0.58% of 360,000 active; NEDD8-conjugating enzyme Ubc12 (Homo sapiens) + NEDD8-activating enzyme E1 regulatory …; calls only at 25 µM; in the data active means inhibition above about 36%
proCasp3 act: activators of human procaspase-3 D3A mutant, primary screen, biochemical, absorbance, PC-3 D3A mutant, single concentration | Caspase-3 (Homo sapiens), P42574 | recombinant procaspase-3 D3A, Ac-DEVD-pNA absorbance 405 nm | activation, % at 8.5 µM | 0.11% of 330,000 active | AID 463141, 2010;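 active means activation above the mean of all tested compounds plus 3 SD, cut at about 21% in these data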;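 further: 0% = DMSO alone and 100% = DMSO wells spiked with extra 5 µM PC-3 D3A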
Target sequence (P42574 whole entry D9A/D28A/D175A): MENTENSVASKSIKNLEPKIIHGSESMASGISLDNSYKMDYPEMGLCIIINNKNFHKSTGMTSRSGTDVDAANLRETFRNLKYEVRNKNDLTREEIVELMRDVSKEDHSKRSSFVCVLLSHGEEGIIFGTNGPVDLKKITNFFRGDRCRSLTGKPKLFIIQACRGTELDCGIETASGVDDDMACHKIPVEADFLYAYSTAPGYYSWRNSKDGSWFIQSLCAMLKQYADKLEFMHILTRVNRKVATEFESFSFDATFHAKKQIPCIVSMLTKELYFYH
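assay system = Procaspase-3 D3A mutant | signal = absorbance at 405 nm, 0 and 120 min | times = 1 h preincubation plus 2 h reaction at 25 °C | repeats = single replicate | read-out = % activation between DMSO and enzyme-spiked controls | medium = Zinc-free HEPES saline buffer with Triton X-100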
IMP-1 inh: IMP-1 metallo-beta-lactamase inhibitors, primary screen, biochemical, epi-absorbance readout, Pseudomonas aeruginosa enzyme | 0.45% of 290,000 active | inhibition, % at 5.6 µM | AID 1556, 2009 | purified IMP-1, nitrocefin hydrolysis, epi-absorbance fluorescence | metallo-beta-lactamase IMP-1 (Pseudomonas aeruginosa);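 active means inhibition above the mean plus 3 SD of all compounds in the same screening run, cut at about 4.5% in these data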;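 further: 0% = IMP-1 with DMSO and 100% = DMSO wells lacking enzyme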
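Material – recombinant IMP-1 enzyme, purified · Amount – IMP-1 0.2 nM before substrate addition · Medium – HEPES buffer pH 7.1 with ZnSO4 and Brij 35 · Timing – 25 °C, 15 min preincubation, 25 min reaction · Measured by – plate fluorescence quenching by hydrolysis product, ex 480/em 530 nm · Read-out – percent enzyme inhibition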
procasp7 counter: procaspase-7 activators, primary screen, counter-screen for procaspase-3 activator project, biochemical, absorbance, HTS, human; Caspase-7 (Homo sapiens), P55210; recombinant procaspase-7, Ac-DEVD-pNA absorbance 405 nm; D23A/D198A/D206A triple mutant, cannot self-cleave; scale: DMSO 0, 5 µM enzyme 100; activation, % at 8.5 µM; 0.093% of 330,000 active;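 active means percent activation above the screen-wide mean plus 3 SD, cut at about 25% in these data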
Target sequence (P55210 whole entry D23A/D198A/D206A): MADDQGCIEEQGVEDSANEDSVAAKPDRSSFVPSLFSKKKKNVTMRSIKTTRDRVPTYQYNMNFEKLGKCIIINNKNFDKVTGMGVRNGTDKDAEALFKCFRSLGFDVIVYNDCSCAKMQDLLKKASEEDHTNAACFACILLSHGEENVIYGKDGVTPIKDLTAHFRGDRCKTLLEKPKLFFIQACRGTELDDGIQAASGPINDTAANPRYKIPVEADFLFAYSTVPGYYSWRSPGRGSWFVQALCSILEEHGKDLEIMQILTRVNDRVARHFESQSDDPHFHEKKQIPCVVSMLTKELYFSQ
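System: Uncleavable procaspase-7 mutant enzyme; Amount: 2 µM procaspase-7 mutant as dispensed; Schedule: 1 h compound preincubation, 2 h substrate cleavage, 25 °C; Measured by: 405 nm absorbance of p-nitroaniline; Evaluation: percent activation from buffer-corrected 0–120 min absorbance change; Control set: low DMSO alone, high DMSO plus 5 µM PC-7.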
VIM-2 inh: VIM-2 metallo-beta-lactamase inhibitors, primary screen, biochemical, epi-absorbance readout, Pseudomonas aeruginosa enzyme; purified VIM-2, nitrocefin hydrolysis, epi-absorbance fluorescence; inhibition, % at 5.6 µM; 0.89% of 290,000 active; AID 1527, 2009;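 active means inhibition above the mean of all tested compounds plus 3 SD, cutoff set per screening run, cut at about 7.5% in these data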;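 further: red hydrolysis product quenches plate fluorescence so inhibitors raise well fluorescence; 0% = enzyme with DMSO and 100% = DMSO without enzyme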
PolyA inh: polyadenylation inhibitors in yeast reporter cells, primary screen, luminescence, S. cerevisiae; S. cerevisiae SKY197-pL101 polyadenylation reporter, beta-gal luminescence; efflux-impaired pdr1/pdr3 knockout yeast; score 100 = 6 SD above DMSO; activity score, % at 12 µM; 0.02% of 300,000 active; AID 1875, 2009;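 active means lowest replicate activity score at least 50, where 100 means six control SD above control mean; inconclusive means lowest score under 50 but half or more replicates reach 50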;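 further: yeast exposed to compound for 9 h at 30 °C; higher score means more reporter readthrough which indicates perturbed polyadenylation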
Numbers without * were called inactive; i = inactive; ? = inconclusive; . = no result shown; + = active, no number. This is a sample that favours compounds with a hit; in the whole collection about 1.7% have one here.

SMILES	Neddylation inh	proCasp3 act	IMP-1 inh	procasp7 counter	VIM-2 inh	PolyA inh
CC(C)CN=Cc1c(O)c([N+](=O)[O-])cc2oc3c(c12)CCCC3	i	-2	10*	-3	-3	-11
CSc1ncnc2c1ncn2CCCNCC(c1ccccc1)c1ccccc1	i	.	.	.	.	.
NC(=O)c1cc(NC(=O)COC(=O)CCCN2C(=O)c3cccc4cccc(c34)C2=O)cc(C(N)=O)c1	i	9	.	19	.	.
Cc1c(Br)c(=O)oc2c(C)c(O)ccc12	i	6	-6	1	8.4*	0
CCCn1c(/C=C/c2cc[n+](C)cc2)nc2ccccc21	i	-3	-3	-5	-1	-13
CNC(=O)c1cnn(-c2nc(-c3ccc(OC)cc3)cs2)c1C(F)(F)F	i	-8	-3	0	-1	8
Cc1cc(/C=C2\C(=N)N3N=C(c4ccco4)SC3=NC2=O)c(C)n1Cc1ccccc1	+	-41	-2	-34	-1	3
CCN(CC)CCCNC(=S)N(Cc1cccnc1)Cc1cc2cc(C)cc(C)c2[nH]c1=O	i	-3	1	-9	12*	9
Fc1ccc2c(c1)C(c1ccc(N3CCOCC3)cc1)=NNC(c1cccs1)=N2	+	-3	-2	1	0	6
CCCCN(C)CCNC(=O)c1nn(-c2ccc(OC)cc2)c(=O)c2c1c1ccccc1n2C	i	5	-2	1	8.3*	2
O=C(Nc1ccc(N2CCCC2)cc1)c1ccc(Br)o1	i	1	-2	-13	-4	12
O=C(CN1CCCCCC1)Nc1cc(C(F)(F)F)ccc1Cl	i	2	-2	3	0	-7
CC(=O)c1sc(NCc2ccc(C)cc2)nc1C	i	0	-1	-3	0	1
CSc1nnc(-c2cccc(NC(=S)NN)c2)o1	i	-8	-4	-6	9.7*	3
COc1ccc2c(c1)c1ncn(CCN3CCCC3)c(=O)c1n2C	.	0	-1	1	3	2
CN(C)CCc1cc2c(c3c1ccc1ccccc13)OCO2	i	16	-3	13	6	59*
COc1c(C=O)cc2c3c1CCCN3CCC2	i	9	-2	-3	-1	5
CC(=O)OCCc1c2ccccc2c(CCCN(C)C)c2ccccc12	+	-4	.	5	.	15
CCCNc1nc2ccccc2n2c(C)nnc12	i	6	-6	9	11*	10
Nc1nc(NCCCN2CCOCC2)nc(Nc2cccc(F)c2)c1[N+](=O)[O-]	i	-5	-4	-2	9.7*	12
O=C(O)c1c(-c2ccccc2)oc2ccc(O)cc12	.	9	-1	13	0	-2
Cc1ccc(OCC(=O)NNC(=O)c2cc3ccccc3o2)cc1C	i	3	-2	-9	-7	8
CC1CN2C(c3ccc([N+](=O)[O-])cc3)=CSC2=N1 (stereo unspecified)	i	-19	-4	-25	-2	8
COc1ccc(NS(=O)(=O)c2cccc(C(=O)NCC(c3ccc(OC)cc3)N3CCCC3)c2)cc1 (stereo unspecified)	i	10	.	6	.	-14
O=C(CSc1nnc2ccc(-c3ccc(F)cc3)nn12)NCC1CCCO1 (stereo unspecified)	+	-1	.	4	.	2
SMILES	Neddylation inh	proCasp3 act	IMP-1 inh	procasp7 counter	VIM-2 inh	PolyA inh
CCOC(=O)c1c(C)oc2c(CN3CCN(C)CC3)c(Br)c(OC)c(O)c12	i	1	-2	0	10*	.
O=C(Cc1cc(=O)[nH][nH]1)N/N=C/c1c(F)cccc1Cl	i	-7	-1	0	0	-8
O=C(O)/C(=C\c1ccccc1OC(F)F)c1ccc(-c2ccccc2)cc1	i	9	7.3*	-5	-2	-4
CC(CCc1ccccc1)NC(=O)/C=C/c1ccccc1 (stereo unspecified)	i	0	-2	-7	1	-13
CS(=O)(=O)N(CC(=O)Nc1cc(Cl)ccc1Cl)c1ccccc1	i	3	4.6*	2	-1	-1
COC(=O)c1sccc1NC(=O)Nc1ccc(C(C)=O)cc1	i	.	-1	.	-3	.
C=CCSc1nnc(-c2cc3c(-c4ccccc4)nn(C)c3s2)n1C	i	-4	0	1	9.5*	4
CCOC(=O)Cc1csc(NC(=O)/C=C/c2ccco2)n1	i	5	-1	-8	-2	21
CCN1CCN(C(=O)C2CCN(c3nnc(C)c4c(C)n(-c5ccc(C)cc5)nc34)CC2)CC1	i	-8	1	11	9.1*	5
Oc1ccc(CN2CCCCC2)c2cccnc12	.	-1	-3	-7	0	-24
Nc1nc(-c2cccs2)c(-c2cccs2)s1	i	-11	16*	-11	-2	-11
CCn1c(=O)c(CCC(=O)N2CCOCC2)c(C)c2c(C)nn(-c3ccccc3)c21	i	4	-1	8	8.4*	0
O=C(NC(=S)NCCC1=CCCCC1)c1ccccc1Br	i	-1	-2	-24	25*	-34
Cc1cc(C(=O)CN2C(=O)c3ccccc3S2(=O)=O)c(C)n1CC1CCCO1 (stereo unspecified)	i	7	9.4*	2	6	-4
N#Cc1ccccc1Cn1c(=O)n(-c2ccc(CC(=O)NCc3ccco3)cc2)c(=O)c2sccc21	i	9	-2	1	0	-10
CCS(=O)(=O)N1Cc2cc(C(=O)NCCOC)nc(-c3cccc(-c4ccncc4)c3)c2[C@@H]1CCO	i	.	.	.	.	.
CCCN1CCN(CCCNC(=O)c2ccccc2NC(=O)C2=C(C)OCCS2)CC1	i	2	-2	-4	1	-3
Cc1ccc(-n2nc3c(c2NC(=O)C(C)(C)C)CS(=O)(=O)C3)cc1	i	-9	-2	1	-1	-7
O=c1nc2ccc(Cl)cn2c2ccc(S(=O)(=O)N3CCOCC3)cc12	.	-9	-2	0	11*	11
CC(Oc1ccccc1)C(=O)N1CCN(c2ccc(N3CCCCC3)nn2)CC1 (stereo unspecified)	+	10	.	0	.	22

Compound activity: PubChem, several laboratories
